Converted amounts (≈) assume the structure as drawn. The source made the active and inactive calls. No cut-off for these calls is given here.
Experiments:
Coxsackievirus B5 = assay: Antiviral activity against Human coxsackievirus B5 ATCC VR-29 infected in African green monkey Vero 76 cells assessed as reduction of virus-plaque formation after 3 days by crystal violet staining; type: functional, organism-based; conditions: Enterovirus B, ATCC VR-29, Vero, 72 h
Method in brief: (§1)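 Plaque reduction: Vero-76 at 2x10^5 cells/well grown to confluent monolayers, infected 2 h at 50–100 PFU/well; after removing unadsorbed virus, overlay of D-MEM, 1% inactivated FBS, 0.75% methylcellulose with or without serial compound dilutions; 3 days at 37°C, fixed and stained with crystal violet in 50% ethanol, plaques counted; EC50 by linear regression.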

[1] = Cytotoxicity against African green monkey Vero 76 cells assessed as cell viability after 48 to 96 hrs by crystal violet staining; type: cell-based; conditions: chlorocebus sabaeus
Micrococcus luteus [2] = assay: Antimicrobial activity against Micrococcus luteus ATCC 9341 at 400 ug after 18 hrs by disc-diffusion method; type: functional; conditions: ATCC 9341, 18 h, read-out: IZ
Method in brief: (§2)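 Disc diffusion on Mueller-Hinton II agar per CLSI; 9 mm paper discs loaded with 400 µg compound from DMSO solution, dried, placed on agar; growth inhibition zone diameter read after 18 h at 35°C.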

Bacillus subtilis = assay: Antimicrobial activity against Bacillus subtilis ATCC 6633 at 400 ug after 18 hrs by disc-diffusion method; type: functional; conditions: ATCC 6633, 18 h, read-out: IZ; method in brief: as §2
Staphylococcus aureus [3] = assay: Antimicrobial activity against Staphylococcus aureus ATCC 25923 after 18 hrs by twofold serial microdilution method; type: functional; conditions: ATCC 25923, 18 h
Enterococcus hirae = assay: Antimicrobial activity against Enterococcus hirae ATCC 10541 at 400 ug after 18 hrs by disc-diffusion method; type: functional; conditions: for zone of inhibition at 400 µg/disc: ATCC 10541, 18 h, read-out: IZ; method in brief: as §2
[4] = Cytotoxicity against bovine MDBK cells assessed as cell viability after 48 to 96 hrs by MTT assay; type: cell-based, Bos taurus; conditions: cattle
[5] = system: Staphylococcus epidermidis; assay: Antimicrobial activity against Staphylococcus epidermidis ATCC 12228 after 18 hrs by twofold serial microdilution method; type: functional; conditions: ATCC 12228, 18 h
[6] = system: Mycobacterium tuberculosis; assay: Antimycobacterial activity against Mycobacterium tuberculosis H37Rv ATCC 25618; type: functional
Method in brief: (§3)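 Classical test-tube successive-dilution method in Youmans' modification of Proskauer and Beck liquid medium with 10% bovine serum. Inoculum came from 14-day cultures. DMSO stock was 10 mg/mL, diluted geometrically in medium. Tubes were incubated at 37 °C. Concentrations tested were 3.1, 6.2, 12.5, 25, 50 and 100 µg/ml. MIC is the minimum concentration inhibiting growth relative to compound-free tubes.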

Staphylococcus aureus [7] = assay: Antimicrobial activity against Staphylococcus aureus ATCC 25923 at 400 ug after 18 hrs by disc-diffusion method; type: functional; conditions: ATCC 25923, 18 h, read-out: IZ; method in brief: as §2
[8] = Cytotoxicity against human MT4 cells; type: cell-based
Staphylococcus aureus [9] = assay: Antimicrobial activity against Staphylococcus aureus NCTC 4163 after 18 hrs by twofold serial microdilution method; type: functional; conditions: NCTC 4163, 18 h
Yellow fever virus = assay: Antiviral activity against Yellow fever virus 17D infected in BHK cells assessed as protection against virus-induced cytopathogenicity after 3 to 4 days by MTT assay; type: functional, cell-based
Staphylococcus aureus [10] = assay: Antimicrobial activity against Staphylococcus aureus NCTC 4163 at 400 ug after 18 hrs by disc-diffusion method; type: functional; conditions: NCTC 4163, 18 h, read-out: IZ; method in brief: as §2
[11] = Cytotoxicity against BHK cells assessed as cell viability after 48 to 96 hrs by MTT assay; type: cell-based, Mesocricetus auratus; conditions: hamster
[12] = system: Human immunodeficiency virus 1; assay: Antiviral activity against HIV1 3B infected in human MT4 cells assessed as protection against virus-induced cytopathogenicity by MTT assay; type: functional, organism-based; conditions: Human immunodeficiency virus 1, 3B
[13] = Antiviral activity against Bovine viral diarrhea virus 1-NADL ATCC VR-534 infected in MDBK cells assessed as protection against virus-induced cytopathogenicity after 3 to 4 days by MTT assay; type: functional, cell-based; conditions: Bovine viral diarrhea virus isolates and strains, ATCC VR-534, MDBK
Method in brief: (§4)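 Cells seeded in 96-well plates (BHK 5x10^4, MDBK 3x10^4 cells/well), grown overnight to confluence, infected at m.o.i. 0.01 (BHK for Reo-1, MDBK for BVDV); serial compound dilutions in maintenance medium with 0.5% inactivated FBS added after 1 h; viability by MTT after 3–4 days at 37°C; EC50 for 50% protection by linear regression.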

[14] = system: Mycobacterium tuberculosis; assay: Antimycobacterial activity against drug-sensitive Mycobacterium tuberculosis Spec. 192; type: functional; method in brief: as §3
Staphylococcus aureus [15] = assay: Antimicrobial activity against Staphylococcus aureus ATCC 6538 after 18 hrs by twofold serial microdilution method; type: functional; conditions: ATCC 6538, 18 h
[16] = system: Mammalian orthoreovirus 1; assay: Antiviral activity against Reovirus type-1 ATCC VR-214 infected in BHK cells assessed as protection against virus-induced cytopathogenicity after 3 to 4 days by MTT assay; type: functional, cell-based; conditions: Mammalian orthoreovirus 1, ATCC VR-214, BHK; method in brief: as §4
Staphylococcus aureus [17] = assay: Antimicrobial activity against Staphylococcus aureus ATCC 29213 after 18 hrs by twofold serial microdilution method; type: functional; conditions: ATCC 29213, 18 h
Enterococcus faecalis = assay: Antimicrobial activity against Enterococcus faecalis ATCC 29212 at 400 ug after 18 hrs by disc-diffusion method; type: functional; conditions: ATCC 29212, 18 h, read-out: IZ; method in brief: as §2
Staphylococcus aureus [18] = assay: Antimicrobial activity against Staphylococcus aureus ATCC 29213 at 400 ug after 18 hrs by disc-diffusion method; type: functional; conditions: ATCC 29213, 18 h, read-out: IZ; method in brief: as §2
[19] = system: Vesicular stomatitis virus; assay: Antiviral activity against Vesicular stomatitis virus ATCC VR 1540 infected in African green monkey Vero 76 cells assessed as reduction of virus-plaque formation after 2 days by crystal violet staining; type: functional, organism-based; conditions: ATCC VR 1540, Vero, 48 h
[20] = system: Staphylococcus epidermidis; assay: Antimicrobial activity against Staphylococcus epidermidis ATCC 12228 at 400 ug after 18 hrs by disc-diffusion method; type: functional; conditions: ATCC 12228, 18 h, read-out: IZ; method in brief: as §2
Poliovirus 1 = assay: Antiviral activity against Poliovirus type 1 ATCC VR-1562 infected in African green monkey Vero 76 cells assessed as reduction of virus-plaque formation after 2 days by crystal violet staining; type: functional, organism-based; conditions: Enterovirus C, ATCC VR-1562, Vero, 48 h
Vaccinia virus = assay: Antiviral activity against Human Vaccinia virus ATCC VR-1549 infected in African green monkey Vero 76 cells assessed as reduction of virus-plaque formation after 3 days by crystal violet staining; type: functional, organism-based; conditions: Orthopoxvirus vaccinia, ATCC VR-1549, Vero, 72 h
Proteus vulgaris = assay: Antimicrobial activity against Proteus vulgaris NCTC 4635 at 400 ug after 18 hrs by disc-diffusion method; type: functional; method in brief: as §2
[21] = system: Staphylococcus epidermidis; assay: Antimicrobial activity against Staphylococcus epidermidis ATCC 35984 at 400 ug after 18 hrs by disc-diffusion method; type: functional; conditions: ATCC 35984, 18 h, read-out: IZ; method in brief: as §2
Bacillus cereus = assay: Antimicrobial activity against Bacillus cereus ATCC 11778 at 400 ug after 18 hrs by disc-diffusion method; type: functional; conditions: ATCC 11778, 18 h, read-out: IZ; method in brief: as §2
[22] = system: Staphylococcus epidermidis; assay: Antimicrobial activity against Staphylococcus epidermidis ATCC 35984 after 18 hrs by twofold serial microdilution method; type: functional; conditions: ATCC 35984, 18 h
Human alphaherpesvirus 1 = assay: Antiviral activity against Human herpesvirus 1 KOS ATCC VR-1493 infected in African green monkey Vero 76 cells assessed as reduction of virus-plaque formation after 3 days by crystal violet staining; type: functional, organism-based; conditions: Human alphaherpesvirus 1, KOS ATCC VR1493, Vero, 72 h; method in brief: as §1
Micrococcus luteus [23] = assay: Antimicrobial activity against Micrococcus luteus ATCC 10240 at 400 ug after 18 hrs by disc-diffusion method; type: functional; conditions: ATCC 10240, 18 h, read-out: IZ; method in brief: as §2
Staphylococcus aureus [24] = assay: Antimicrobial activity against Staphylococcus aureus ATCC 6538 at 400 ug after 18 hrs by disc-diffusion method; type: functional; conditions: ATCC 6538, 18 h, read-out: IZ; method in brief: as §2

Structure (SMILES)	EC50 (Coxsackievirus B5) [µM]	CC50 [1] [µM]	zone of inhibition at 400 µg/disc (Micrococcus luteus [2]) [mm]	zone of inhibition at 400 µg/disc (Bacillus subtilis) [mm]	MIC (Staphylococcus aureus [3]) [µg/mL]	CC50 [4] [µM]	MIC [5] [µg/mL]	MIC [6] [µg/mL]	zone of inhibition at 400 µg/disc (Staphylococcus aureus [7]) [mm]	CC50 [8] [µM]	MIC (Staphylococcus aureus [9]) [µg/mL]	EC50 (Yellow fever virus) [µM]	zone of inhibition at 400 µg/disc (Staphylococcus aureus [10]) [mm]	CC50 [11] [µM]	EC50 [12] [µM]	EC50 [13] [µM]	MIC [14] [µg/mL]	MIC (Staphylococcus aureus [15]) [µg/mL]	EC50 [16] [µM]	MIC (Staphylococcus aureus [17]) [µg/mL]	other results
FC(F)(F)c1cccc(NC(=S)NCc2ccco2)c1	> 50	50	13	15	256 (≈ 852 µM)	> 100	256 (≈ 852 µM)	> 100	14	43	256 (≈ 852 µM)	> 48	14	48	> 43	> 100	> 100	256 (≈ 852 µM)	> 48	256 (≈ 852 µM)	zone of inhibition at 400 µg/disc (Enterococcus hirae): 13 mm; zone of inhibition at 400 µg/disc (Enterococcus faecalis): 0 mm; zone of inhibition at 400 µg/disc (Staphylococcus aureus [18]): 19 mm; EC50 [19]: > 50 µM; zone of inhibition at 400 µg/disc [20]: 12 mm; EC50 (Poliovirus 1): > 50 µM; EC50 (Vaccinia virus): > 50 µM; inhibition zone (IZ) (Proteus vulgaris): inactive; zone of inhibition at 400 µg/disc [21]: 13 mm; zone of inhibition at 400 µg/disc (Bacillus cereus): 13 mm; MIC [22]: 512 µg/mL (≈ 1700 µM); EC50 (Human alphaherpesvirus 1): > 50 µM; zone of inhibition at 400 µg/disc (Micrococcus luteus [23]): 13 mm; zone of inhibition at 400 µg/disc (Staphylococcus aureus [24]): 14 mm
Fc1ccc(NC(=S)Nc2cccc(C(F)(F)F)c2)cc1	> 40	40	28	25	8 (≈ 25.5 µM)	41	16 (≈ 50.9 µM)	25 (≈ 79.5 µM)	23	31	8 (≈ 25.5 µM)	> 26	27	26	> 31	> 41	25 (≈ 79.5 µM)	16 (≈ 50.9 µM)	> 26	16 (≈ 50.9 µM)	zone of inhibition at 400 µg/disc (Enterococcus hirae): 30 mm; zone of inhibition at 400 µg/disc (Enterococcus faecalis): 20 mm; zone of inhibition at 400 µg/disc (Staphylococcus aureus [18]): 25 mm; EC50 [19]: > 40 µM; zone of inhibition at 400 µg/disc [20]: 26 mm; EC50 (Poliovirus 1): > 40 µM; EC50 (Vaccinia virus): > 40 µM; zone of inhibition at 400 µg/disc (Proteus vulgaris; NCTC 4635, 18 h, read-out: IZ): 14 mm; zone of inhibition at 400 µg/disc [21]: 25 mm; zone of inhibition at 400 µg/disc (Bacillus cereus): 23 mm; MIC [22]: 16 µg/mL (≈ 50.9 µM); EC50 (Human alphaherpesvirus 1): > 40 µM; zone of inhibition at 400 µg/disc (Micrococcus luteus [23]): 28 mm; zone of inhibition at 400 µg/disc (Staphylococcus aureus [24]): 25 mm
O=C(NC(=S)Nc1cccc(C(F)(F)F)c1)c1ccccc1	> 100	> 100	17	17	32 (≈ 98.7 µM)	> 100	64 (≈ 197 µM)	> 100	17	> 100	32 (≈ 98.7 µM)	> 100	17	> 100	> 100	> 100	> 100	32 (≈ 98.7 µM)	> 100	32 (≈ 98.7 µM)	inhibition zone (IZ) (Enterococcus hirae): inactive; zone of inhibition at 400 µg/disc (Enterococcus faecalis): 12 mm; zone of inhibition at 400 µg/disc (Staphylococcus aureus [18]): 17 mm; EC50 [19]: > 100 µM; zone of inhibition at 400 µg/disc [20]: 17 mm; EC50 (Poliovirus 1): > 100 µM; EC50 (Vaccinia virus): > 100 µM; inhibition zone (IZ) (Proteus vulgaris): inactive; zone of inhibition at 400 µg/disc [21]: 16 mm; zone of inhibition at 400 µg/disc (Bacillus cereus): 14 mm; MIC [22]: 64 µg/mL (≈ 197 µM); EC50 (Human alphaherpesvirus 1): > 100 µM; zone of inhibition at 400 µg/disc (Micrococcus luteus [23]): 19 mm; zone of inhibition at 400 µg/disc (Staphylococcus aureus [24]): 17 mm

Source: ChEMBL document CHEMBL3616436, “Synthesis, cytotoxicity and antimicrobial activity of thiourea derivatives incorporating 3-(trifluoromethyl)phenyl moiety” (Eur J Med Chem, 2015)
